{"source": "ChEMBL document CHEMBL5715960", "about": "“Epigenetic Co-Deregulation of EZH2/TET1 is a Senescence-Countering, Actionable Vulnerability in Triple-Negative Breast Cancer” (Theranostics, 2019)", "key": {"SK-BR-3": {"test_system": "SK-BR-3", "assay": "Antiproliferative activity in human SK-BR-3 cells assessed as increase in SA-beta-gal positive cells at 2 uM for 5 days by SA-beta-gal staining analysis", "type": "toxicity, cell-based", "details": "sk-br-3, 120 h, time 5 day", "summary_of_the_method": "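GSK343 2 µM or DMSO for 5 days, then chromogenic SA-β-gal staining and counting of positive cells. Triplicate; mean ± SD.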"}, "MDA-MB-231 [1]": {"test_system": "MDA-MB-231", "assay": "[…] in human MDA-MB-231 cells xenografted in Crl:NU-Foxn1-nu/nu mouse […] administered at 5 mg/kg, ip in presence of adriamycin treated for 21 days by SA-beta-gal staining analysis", "type": "functional, organism-based", "details": "time 21.0 day", "summary_of_the_method": "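SA-β-gal staining of xenograft tumors. Twice-weekly intraperitoneal GSK343 5 mg/kg, adriamycin 1 mg/kg, the combination, or DMSO, started at a tumor volume of about 50 mm3 and continued for 21 days.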"}, "MDA-MB-361 [2]": {"test_system": "MDA-MB-361", "assay": "Cytotoxicity against human MDA-MB-361 cells at 0.5 to 2 uM for 2 days by Guava viacount assay", "type": "toxicity, cell-based", "details": "mda-mb-361, 48 h, dose 0.5-2 µM, time 2 day", "summary_of_the_method": "(§1)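 Cells plated at 2 × 10^4 (24-well) or 1 × 10^5 (12-well), exposed to a range of GSK343 concentrations for 2 days against DMSO solvent control; cell number and viability read by Guava ViaCount flow cytometry, relative to DMSO. Triplicate; mean ± SD.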"}, "MDA-MB-231 [3]": {"test_system": "MDA-MB-231", "assay": "Induction of cell cycle arrest in human MDA-MB-231 cells assessed as accumulation of cells at G1 phase measured at 2 uM by BrdU/PI staining based flow cytometric analysis (reference value: 51.5%)", "type": "functional"}, "MDA-MB-231 [4]": {"test_system": "MDA-MB-231", "assay": "Antiproliferative activity against human MDA-MB-231 cells at 0.5 to 2 uM for 2 days by Guava viacount assay", "type": "functional, cell-based", "details": "dose 0.5-2 µM, time 2.0 day", "summary_of_the_method": "as §1"}, "MDA-MB-436 [5]": {"test_system": "MDA-MB-436", "assay": "Effect on human MDA-MB-436 cells assessed as increase in TET1 mRNA level by qRT-PCR analysis"}, "MDA-MB-231 [6]": {"test_system": "MDA-MB-231", "assay": "Effect on human MDA-MB-231 cells assessed as apoptotic phenotype by measuring increase in PUMA expression level at 2 uM in presence of adriamycin by immunoblot analysis", "type": "functional, cell-based", "summary_of_the_method": "(§2)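 Immunoblot of cell lysates after 0.05 µg/ml adriamycin alone, with 2 µM GSK343, or DMSO. α-Tubulin and total H3 used as loading controls.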"}, "MDA-MB-231 [7]": {"test_system": "MDA-MB-231", "assay": "Effect on human MDA-MB-231 cells assessed as increase in TET1 transcription by qRT-PCR analysis", "type": "functional, cell-based", "summary_of_the_method": "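qRT-PCR of TET1, TET2 and TET3 transcripts in breast cancer cells exposed to GSK343 (2 µM unless otherwise indicated), shown relative to DMSO-treated cells. Mean ± SD, triplicate unless stated.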"}, "MCF7 [8]": {"test_system": "MCF7", "assay": "Antiproliferative activity against human MCF7 cells assessed as increase in global H3K9me3 expression level by immunoblot analysis", "type": "toxicity, cell-based", "summary_of_the_method": "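Cells exposed to GSK343 at 2 µM (standard level unless stated otherwise), lysed and immunoblotted; α-tubulin and total H3 as loading controls.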"}, "MDA-MB-436 [9]": {"test_system": "MDA-MB-436", "assay": "Induction of apoptosis in human MDA-MB-436 cells xenografted in Crl:NU-Foxn1-nu/nu mouse assessed as apoptotic cells in tumor administered at 5 mg/kg, ip in presence of adriamycin treated for 21 days by TUNEL staining analysis", "type": "functional, organism-based", "details": "time 21.0 day", "summary_of_the_method": "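TUNEL staining of xenograft tumor sections. Dosing started when tumors reached about 50 mm3: twice-weekly intraperitoneal GSK343 5 mg/kg, adriamycin 1 mg/kg, the combination, or DMSO solvent control, for 21 days.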"}, "MCF7 [10]": {"test_system": "MCF7", "assay": "Effect on human MCF7 cells assessed as increase in global 5hmc level by dot analysis", "type": "functional, cell-based", "summary_of_the_method": "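Global 5hmC measured by dot blot on genomic DNA from cells given GSK343 or carrying EZH2 knock-down, with DMSO or scrambled shRNA as controls. DNA denatured in 0.1 M NaOH at 99 °C for 5 min, then neutralized with ammonium sulfate pH 7.0. 5 µg spotted, UV-crosslinked, probed with anti-5hmC for 1 h at room temperature, ECL detection, dot intensity quantified. Mean ± SD.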"}, "MDA-MB-231 [11]": {"test_system": "MDA-MB-231", "assay": "Upregulation of CDKN1A gene in human MDA-MB-231 cells at 2 uM by qRT-PCR analysis", "type": "functional, cell-based", "summary_of_the_method": "(§3)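 Relative transcript levels measured by qRT-PCR in cells treated with 2 µM inhibitor, normalised to DMSO-treated control cells. Triplicate experiments unless stated otherwise; mean ± SD reported; unpaired two-tailed Student's t-test at p < 0.05.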"}, "MDA-MB-436 [12]": {"test_system": "MDA-MB-436", "assay": "Antiproliferative activity against human MDA-MB-436 cells assessed as increase in cell death at 10 uM for 2 days by Guava viacount assay", "type": "functional, cell-based", "details": "time 2.0 day", "summary_of_the_method": "as §1"}, "MDA-MB-231 [13]": {"test_system": "MDA-MB-231", "assay": "Antiproliferative activity against human MDA-MB-231 cells assessed as increase in cell death at 10 uM for 2 days by Guava viacount assay", "type": "functional, cell-based", "details": "time 2.0 day", "summary_of_the_method": "as §1"}, "MDA-MB-436 [14]": {"test_system": "MDA-MB-436", "assay": "Antiproliferative activity in human MDA-MB-436 cells expressing shTET1 assessed as increase in SA-beta-gal positive cells by SA-beta-gal staining analysis (reference value: 8.2+/-2.4%)", "type": "functional"}, "MDA-MB-361 [15]": {"test_system": "MDA-MB-361", "assay": "Cytotoxicity against human MDA-MB-361 cells assessed as increase in cell death at 10 uM for 2 days by Guava viacount assay", "type": "toxicity, cell-based", "details": "mda-mb-361, 48 h, time 2 day", "summary_of_the_method": "as §1"}, "MDA-MB-231 [16]": {"test_system": "MDA-MB-231", "assay": "Downregulation of EZH2 in human MDA-MB-231 cells at 2 uM for 2 days by immunoblot analysis", "type": "functional, cell-based", "details": "time 2.0 day"}, "MDA-MB-436 [17]": {"test_system": "MDA-MB-436", "assay": "Upregulation of TP53 gene in human MDA-MB-436 cells at 2 uM by qRT-PCR analysis", "type": "functional, cell-based", "summary_of_the_method": "as §3"}, "MDA-MB-436 [18]": {"test_system": "MDA-MB-436", "assay": "Downregulation of EZH2 transcription in human MDA-MB-436 cells at 2 uM for 2 days by immunoblot analysis", "type": "functional, cell-based", "details": "time 2.0 day"}, "MDA-MB-231 [19]": {"test_system": "MDA-MB-231", "assay": "Effect on human MDA-MB-231 cells assessed as apoptotic phenotype by measuring increase in p53 expression level at 2 uM in presence of adriamycin by immunoblot analysis", "type": "functional, cell-based", "summary_of_the_method": "as §2"}, "MDA-MB-231 [20]": {"test_system": "MDA-MB-231", "assay": "In vivo activation of p53 expression in Crl:NU-Foxn1-nu/nu mouse xenografted with human MDA-MB-231 cells at 5 mg/kg, ip in presence of adriamycin treated for 21 days", "type": "functional, organism-based", "details": "time 21.0 day"}, "MDA-MB-436 [21]": {"test_system": "MDA-MB-436", "assay": "Induction of cell cycle arrest in human MDA-MB-436 cells assessed as accumulation of cells at G1 phase measured at 2 uM by BrdU/PI staining based flow cytometric analysis (reference value: 48.3%)", "type": "functional"}, "MDA-MB-436 [22]": {"test_system": "MDA-MB-436", "assay": "Effect on human MDA-MB-436 cells expressing shTET1 assessed as increase in p53 cascade by immunoblot analysis", "type": "functional, cell-based"}, "MDA-MB-231 [23]": {"test_system": "MDA-MB-231", "assay": "Upregulation of TET1 in human MDA-MB-231 cells at 2 uM for 2 days by immunoblot analysis", "type": "functional, cell-based", "details": "time 2.0 day"}, "MDA-MB-453": {"test_system": "MDA-MB-453", "assay": "Antiproliferative activity against human MDA-MB-453 cells at 0.5 to 2 uM for 2 days by Guava viacount assay", "type": "functional, cell-based", "details": "dose 0.5-2 µM, time 2.0 day", "summary_of_the_method": "as §1"}, "MDA-MB-436 [24]": {"test_system": "MDA-MB-436", "assay": "Antitumor activity against human MDA-MB-436 cells xenografted in Crl:NU-Foxn1-nu/nu mouse assessed as reduction in tumor administered at 5 mg/kg, ip in presence of adriamycin treated for 21 days", "type": "functional, organism-based", "details": "time 21.0 day"}}, "note": "Calls of active or inactive are those of the source. The rule behind the calls is not given here."}
{"smiles": "CCCc1cc(C)[nH]c(=O)c1CNC(=O)c1cc(-c2ccnc(N3CCN(C)CC3)c2)cc2c1cnn2C(C)C", "values": [{"measurement": "Activity", "setting": "SK-BR-3", "result": "Non-Toxic"}, {"measurement": "Activity", "setting": "MDA-MB-231 [1]", "result": "Active"}, {"measurement": "Activity", "setting": "MDA-MB-361 [2]", "result": "Non-Toxic"}, {"measurement": "Activity", "setting": "MDA-MB-231 [3]", "result": 76.8, "unit": "%"}, {"measurement": "Activity", "setting": "MDA-MB-231 [4]", "result": "Active"}, {"measurement": "Activity", "setting": "MDA-MB-436 [5]", "result": "Active"}, {"measurement": "Activity", "setting": "MDA-MB-231 [6]", "result": "Active"}, {"measurement": "Activity", "setting": "MDA-MB-231 [7]", "result": "Active"}, {"measurement": "Activity", "setting": "MCF7 [8]", "result": "Non-Toxic"}, {"measurement": "Activity", "setting": "MDA-MB-436 [9]", "result": "Active"}, {"measurement": "Activity", "setting": "MCF7 [10]", "result": "inactive"}, {"measurement": "Activity", "setting": "MDA-MB-231 [11]", "result": "Active"}, {"measurement": "Activity", "setting": "MDA-MB-436 [12]", "result": "Active"}, {"measurement": "Activity", "setting": "MDA-MB-231 [13]", "result": "Active"}, {"measurement": "Activity", "setting": "MDA-MB-436 [14]", "result": 20.3, "unit": "%"}, {"measurement": "Activity", "setting": "MDA-MB-361 [15]", "result": "Non-Toxic"}, {"measurement": "Activity", "setting": "MDA-MB-231 [16]", "result": "Active"}, {"measurement": "Activity", "setting": "MDA-MB-436 [17]", "result": "Active"}, {"measurement": "Activity", "setting": "MDA-MB-436 [18]", "result": "Active"}, {"measurement": "Activity", "setting": "MDA-MB-231 [19]", "result": "Active"}, {"measurement": "Activity", "setting": "MDA-MB-231 [20]", "result": "Active"}, {"measurement": "Activity", "setting": "MDA-MB-436 [21]", "result": 71.1, "unit": "%"}, {"measurement": "Activity", "setting": "MDA-MB-436 [22]", "result": "inactive"}, {"measurement": "Activity", "setting": "MDA-MB-231 [23]", "result": "Active"}, {"measurement": "Activity", "setting": "MDA-MB-453", "result": "Active"}, {"measurement": "Activity", "setting": "MDA-MB-436 [24]", "result": "Active"}]}
